ChEMBL document CHEMBL2057104, “Identification of myricetin and scutellarein as novel chemical inhibitors of the SARS coronavirus helicase, nsP13” (Bioorg Med Chem Lett, 2012)
Activity calls are given as the source filed them.

Legend:
[1] = tested on: Severe acute respiratory syndrome-related coronavirus; test: Inhibition of SARS coronavirus nsP13 helicase activity expressed in Escherichia coli Rosetta assessed inhibition of DNA unwinding activity at 10 uM by FRET assay
How it was run: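 FRET dsDNA-unwinding assay using fluorescein/TAMRA-labelled duplex. When nsP13 unwinds the duplex, fluorescein emission is unquenched. Compound was added to the unwinding reaction at 10 µM, and fluorescence was read at 535 nm.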

Hepacivirus hominis [2] = test: Inhibition of HCV NS3 helicase ATP hydrolysis activity overexpressed in Escherichia coli BL21(DE3) assessed as inhibition of inorganic phosphate release by AM/MG-based colometric analysis in the presence of M13 ssDNA
Hepacivirus hominis [3] = test: Inhibition of HCV NS3 helicase overexpressed in Escherichia coli BL21(DE3) assessed as inhibition of DNA unwinding activity at 10 uM by FRET assay

Measured: inhibition

CC(C)=CCOc1c2occc2cc2ccc(=O)oc12
inactive: [1] | Hepacivirus hominis [2] | Hepacivirus hominis [3]

CC(C)=CCc1c(O)c(CC=C(C)C)c2oc3c(O)cccc3c(=O)c2c1O
inactive: [1] | Hepacivirus hominis [2] | Hepacivirus hominis [3]

C=C(C)[C@@H](C)CC[C@@H](C)[C@H]1CC[C@@]2(C)[C@@H]3CC[C@H]4C(C)(C)C(=O)CC[C@]4(C)C3=CC[C@]12C
inactive: [1] | Hepacivirus hominis [2] | Hepacivirus hominis [3]

COc1ccc(-c2oc3c(CC=C(C)C)c(O[C@@H]4O[C@H](CO)[C@@H](O)[C@H](O)[C@H]4O)cc(O)c3c(=O)c2O[C@@H]2O[C@@H](C)[C@H](O)[C@@H](O)[C@H]2O)cc1
inactive: [1] | Hepacivirus hominis [2] | Hepacivirus hominis [3]

CCCCCCCCCCCCC/C=C1/C(=O)O[C@H](C)[C@@H]1O
inactive: [1] | Hepacivirus hominis [2] | Hepacivirus hominis [3]

C=C[C@]1(C)CC[C@@]2(C)C3=CCC[C@](C)(CO)[C@@H]3CC[C@@H]2C1
inactive: [1] | Hepacivirus hominis [2] | Hepacivirus hominis [3]

Cc1cc(=O)c2c(O)c3c(cc2o1)OC(C)(C)[C@@H](O)C3
inactive: [1] | Hepacivirus hominis [2] | Hepacivirus hominis [3]

COc1ccc(C(=O)O[C@H]2[C@@H]3C=CO[C@@H](O[C@@H]4O[C@H](CO)[C@@H](O)[C@H](O)[C@H]4O)[C@@H]3[C@@]3(CO)O[C@@H]23)cc1OC
inactive: [1] | Hepacivirus hominis [2] | Hepacivirus hominis [3]

COc1ccc(-c2cc(=O)c3c(O)cc(O[C@H]4O[C@@H](CO)[C@H](O)[C@@H](O)[C@@H]4O)cc3o2)cc1O
inactive: [1] | Hepacivirus hominis [2] | Hepacivirus hominis [3]

O=C(O[C@H]1[C@@H]2C=CO[C@@H](O[C@@H]3O[C@H](CO)[C@@H](O)[C@H](O)[C@H]3O)[C@@H]2[C@@]2(CO)O[C@@H]12)c1ccc(O)c(O)c1
inactive: [1] | Hepacivirus hominis [2] | Hepacivirus hominis [3]

COc1c2c(cc3oc(C)cc(=O)c13)OC(C(C)(C)O[C@H]1O[C@@H](CO)[C@H](O)[C@@H](O)[C@@H]1O)C2 (some centres not stated)
inactive: [1] | Hepacivirus hominis [2] | Hepacivirus hominis [3]

C[C@H]1C(=O)CC[C@@H]2[C@]1(C)CC[C@H]1[C@@]2(C)CC[C@@]2(C)[C@@H]3CC(C)(C)CC[C@]3(C)CC[C@]12C
inactive: [1] | Hepacivirus hominis [2] | Hepacivirus hominis [3]

CC[C@H](CC[C@@H](C)[C@H]1CC[C@H]2[C@@H]3CC=C4C[C@@H](O)CC[C@]4(C)[C@H]3CC[C@]12C)C(C)C
inactive: [1] | Hepacivirus hominis [2] | Hepacivirus hominis [3]

O=C(O)c1cc(O)c(O)c(O)c1
inactive: [1] | Hepacivirus hominis [2] | Hepacivirus hominis [3]

Cc1cc(=O)c2c(O)c3c(cc2o1)OC(C)(C)[C@@H](O[C@H]1O[C@@H](CO)[C@H](O)[C@@H](O)[C@@H]1O)C3
inactive: [1] | Hepacivirus hominis [2] | Hepacivirus hominis [3]

COc1ccc([C@@H]2CC(=O)c3c(O)cc(O)cc3O2)cc1O[C@@H]1O[C@H](CO[C@@H]2O[C@@H](C)[C@H](O)[C@@H](O)[C@H]2O)[C@@H](O)[C@H](O)[C@H]1O
inactive: [1] | Hepacivirus hominis [2] | Hepacivirus hominis [3]

CC1(C)CC[C@]2(C(=O)O)CC=C3[C@]4(C)CC[C@H]5C(C)(C)[C@@H](O)CC[C@]5(C)[C@H]4CC[C@@]3(C)[C@@H]2C1
inactive: [1] | Hepacivirus hominis [2] | Hepacivirus hominis [3]

O=c1cc(-c2ccccc2)oc2cc(O)cc(O)c12
inactive: [1] | Hepacivirus hominis [2] | Hepacivirus hominis [3]

O=c1c(-c2ccc(O)cc2)coc2cc(O[C@@H]3O[C@H](CO)[C@@H](O)[C@H](O)[C@H]3O)ccc12
inactive: [1] | Hepacivirus hominis [2] | Hepacivirus hominis [3]

CC[C@H](CC[C@@H](C)[C@H]1CC[C@H]2[C@@H]3CC=C4C[C@@H](O[C@@H]5O[C@H](CO)[C@@H](O)[C@H](O)[C@H]5O)CC[C@]4(C)[C@H]3CC[C@]12C)C(C)C
inactive: [1] | Hepacivirus hominis [2] | Hepacivirus hominis [3]

CC1(C)CC[C@]2(C(=O)O)CC[C@]3(C)C(=CC[C@@H]4[C@@]5(C)CC[C@H](O)C(C)(C)[C@@H]5CC[C@]43C)[C@@H]2C1
inactive: [1] | Hepacivirus hominis [2] | Hepacivirus hominis [3]

O=c1c(O[C@@H]2O[C@H](CO)[C@@H](O)[C@H](O)[C@H]2O)c(-c2ccc(O)c(O)c2)oc2cc(O)cc(O)c12
inactive: [1] | Hepacivirus hominis [2] | Hepacivirus hominis [3]

C[C@H]1[C@H](C)CC[C@]2(C)CC[C@]3(C)C(=CC[C@@H]4[C@@]5(C)CC[C@H](O)C(C)(C)[C@@H]5CC[C@]43C)[C@H]12
inactive: [1] | Hepacivirus hominis [2] | Hepacivirus hominis [3]

O=c1c(O)c(-c2ccccc2)oc2cc(O)cc(O)c12
inactive: [1] | Hepacivirus hominis [2] | Hepacivirus hominis [3]

C[C@@H]1O[C@@H](O[C@H]2[C@H](Oc3cc(O)c4c(c3)O[C@H](c3ccc(O)cc3)CC4=O)O[C@H](CO)[C@@H](O)[C@@H]2O)[C@H](O)[C@H](O)[C@H]1O
inactive: [1] | Hepacivirus hominis [2] | Hepacivirus hominis [3]

C=CCc1cc(OC)c(O)c(OC)c1
inactive: [1] | Hepacivirus hominis [2] | Hepacivirus hominis [3]

C/C=C(/C)C(=O)O[C@H]1Cc2c(cc3oc(CO)cc(=O)c3c2O)OC1(C)C
inactive: [1] | Hepacivirus hominis [2] | Hepacivirus hominis [3]

O=c1c(-c2ccc(O[C@@H]3O[C@H](CO)[C@@H](O)[C@H](O)[C@H]3O)cc2)coc2cc(O)cc(O)c12
inactive: [1] | Hepacivirus hominis [2] | Hepacivirus hominis [3]

COc1cc(/C=C/C(=O)CC(=O)/C=C/c2ccc(O)c(OC)c2)ccc1O
inactive: [1] | Hepacivirus hominis [2] | Hepacivirus hominis [3]

O=C1C[C@@H](c2ccc(O)cc2)Oc2cc(O)cc(O)c21
inactive: [1] | Hepacivirus hominis [2] | Hepacivirus hominis [3]

COc1ccc(/C=C/C(=O)O[C@H]2[C@@H]3C=CO[C@@H](O[C@@H]4O[C@H](CO)[C@@H](O)[C@H](O)[C@H]4O)[C@@H]3[C@@]3(CO)O[C@@H]23)cc1O
inactive: [1] | Hepacivirus hominis [2] | Hepacivirus hominis [3]

O=c1c(O[C@@H]2O[C@H](CO)[C@H](O)[C@H](O)[C@H]2O)c(-c2ccc(O)c(O)c2)oc2cc(O)cc(O)c12
inactive: [1] | Hepacivirus hominis [2] | Hepacivirus hominis [3]

O=C(/C=C/c1ccccc1)NCCCCNC(=O)c1ccccc1
inactive: [1] | Hepacivirus hominis [2] | Hepacivirus hominis [3]

O=c1c(O)c(-c2ccc(O)cc2)oc2cc(O)cc(O)c12
inactive: [1] | Hepacivirus hominis [2] | Hepacivirus hominis [3]

COc1ccc(-c2oc3c(CC=C(C)C)c(O)cc(O)c3c(=O)c2O)cc1
inactive: [1] | Hepacivirus hominis [2] | Hepacivirus hominis [3]

C=C1CC[C@@H]2[C@](C)(CCC[C@]2(C)C(=O)O)[C@H]1CCc1ccoc1
inactive: [1] | Hepacivirus hominis [2] | Hepacivirus hominis [3]

CC[C@H](/C=C/[C@@H](C)[C@H]1CC[C@H]2[C@@H]3CC=C4C[C@@H](O)CC[C@]4(C)[C@H]3CC[C@]12C)C(C)C
inactive: [1] | Hepacivirus hominis [2] | Hepacivirus hominis [3]

O=C(/C=C/c1ccc(O)cc1)c1ccc(O)cc1O
inactive: [1] | Hepacivirus hominis [2] | Hepacivirus hominis [3]

CC(C)=CCC[C@](C)(O[C@@H]1O[C@H](CO[C@@H]2O[C@H](CO)[C@@H](O)[C@H](O)[C@H]2O)[C@@H](O)[C@H](O)[C@H]1O)[C@H]1CC[C@]2(C)[C@@H]1[C@H](O)C[C@@H]1[C@@]3(C)CC[C@H](O[C@@H]4O[C@H](CO)[C@@H](O)[C@H](O)[C@H]4O[C@@H]4O[C@H](CO)[C@@H](O)[C@H](O)[C@H]4O)C(C)(C)[C@@H]3CC[C@]12C
inactive: [1] | Hepacivirus hominis [2] | Hepacivirus hominis [3]

O=C(O)[C@H]1O[C@@H](Oc2cc3oc(-c4ccc(O)cc4)cc(=O)c3c(O)c2O)[C@H](O)[C@@H](O)[C@@H]1O
inactive: [1] | Hepacivirus hominis [2] | Hepacivirus hominis [3]

CC(C)=CCC[C@](C)(O[C@@H]1O[C@H](CO[C@@H]2O[C@H](CO)[C@@H](O)[C@H](O)[C@H]2O)[C@@H](O)[C@H](O)[C@H]1O)[C@H]1CC[C@]2(C)[C@@H]1[C@H](O)C[C@@H]1[C@@]3(C)CC[C@H](O[C@@H]4O[C@H](CO)[C@@H](O)[C@H](O)[C@H]4O)C(C)(C)[C@@H]3CC[C@]12C
inactive: [1] | Hepacivirus hominis [2] | Hepacivirus hominis [3]

C=C(C)[C@@H]1CC[C@]2(C(=O)O)CC[C@]3(C)[C@H](CC[C@@H]4[C@@]5(C)CC[C@H](O)C(C)(C)[C@@H]5CC[C@]43C)[C@@H]12
inactive: [1] | Hepacivirus hominis [2] | Hepacivirus hominis [3]

O=C(/C=C/c1ccccc1)NCCCCNC(=O)Cc1ccc(O)cc1
inactive: [1] | Hepacivirus hominis [2] | Hepacivirus hominis [3]

COc1c2c(cc3oc(C)cc(=O)c13)OC(C(C)(C)O)C2 (configuration not stated)
inactive: [1] | Hepacivirus hominis [2] | Hepacivirus hominis [3]
